ChEMBL document CHEMBL1123470, “N-substituent modulation of opiate agonist/antagonist activity in resolved 3-methyl-3-(m-hydroxyphenyl)piperidines” (J Med Chem, 1986)
pKd: −log10 of the molar value. Structures can show the parent of a compound that is named as a salt. The source made the active and inactive calls. The rule behind the calls is not given here.

Legend:
Mus musculus [1] = assay: Analgesic antagonistic activity in mice using morphine(56.07 umol/kg) induced Straub-tail test after sc administration; type: functional
How it was run: (§1)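 Mice got the test substance, N-allylnormorphine reference, or diluent sc, then immediately 56.07 µmol/kg morphine sulfate sc. The number of mice showing a Straub-tail reaction (tail raised above 45°) was recorded 15–25 min after treatment.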

Mus musculus [2] = assay: Compound was tested for analgesic activity in mouse using mouse writhing test following subcutaneous administration; type: functional
Mus musculus [3] = assay: Compound was tested for analgesic potency using writhing test in mouse after sc administration of compound; type: functional
Mu-type opioid receptor [4] = target: T1, Mu-type opioid receptor (Rattus norvegicus, UniProt P33535); assay: Mu2 opioid receptor affinity against the receptor site model site 2 (mu2) by using the curve-fitting program LIGAND
[5] = target: Kappa-type opioid receptor (Rattus norvegicus, UniProt P34975); assay: Opioid receptor affinity against Opioid receptor kappa 1 by using the curve-fitting program LIGAND
[6] = target: T2, Delta-type opioid receptor (Rattus norvegicus, UniProt P33533); assay: Opioid receptor affinity against the Opioid receptor delta 1 by using the curve-fitting program LIGAND
Opioid receptor = Opioid receptor (Rattus norvegicus, UniProt P33533+P34975+P33535); assay: Opioid receptor affinity against the receptor site model site 5 by using the curve-fitting program LIGAND; type: protein assay
Mu-type opioid receptor [7] = target: T1, Mu-type opioid receptor; assay: (§2) Opioid receptor mu 1 affinity against the receptor site model site 1 (mu1) by using the curve-fitting program LIGAND
Mus musculus [8] = assay: Compound was tested for analgesic activity in mouse using mouse writhing test after sc administration of compound; type: functional
Mus musculus [9] = assay: Compound was tested for narcotic antagonist potency using tail flick test in mouse after sc administration of compound; no significant antagonist activity up to dose of 240-300 umol/kg.; type: functional, organism-based
Mu-type opioid receptor [10] = target: T1, Mu-type opioid receptor; assay: as §2; remark: listed apart in the source
How it was run: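 Rat whole-brain homogenate, preincubated 37 °C 1 h, resuspended in Tris pH 7.7 (with 100 mM NaCl when appropriate) at 6.7 mg tissue/mL. […] Triplicate tubes, 25 °C 45 min, then filtration. Self- and cross-competition data were fitted together by multisite LIGAND analysis for site affinities. Values are averages of at least two experiments.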

Mus musculus [11] = assay: Compound was tested for narcotic antagonist potency using tail flick test in mouse after sc administration of compound; type: functional
[12] = target: T2, Delta-type opioid receptor; assay: Affinity against the Opioid receptor delta 1
Mus musculus [13] = assay: Compound was tested for narcotic antagonist potency using tail flick test in mouse following subcutaneous administration; type: functional; conditions: sc
Mus musculus [14] = assay: Compound was tested for narcotic antagonist potency using tail flick test in mouse after sc administration of compound; No significant antagonist activity up to dose of 240-300 umol/kg.; type: functional, organism-based
Mus musculus [15] = assay: Analgesic antagonistic activity in mice using morphine(56.07 umol/kg) induced Straub-tail test after sc administration; No antagonist activity up to 846 umol/ kg; type: functional, organism-based; how it was run: as §1
[16] = Mus musculus, sc, read-out: ED50

T1 sequence (P33535 whole entry): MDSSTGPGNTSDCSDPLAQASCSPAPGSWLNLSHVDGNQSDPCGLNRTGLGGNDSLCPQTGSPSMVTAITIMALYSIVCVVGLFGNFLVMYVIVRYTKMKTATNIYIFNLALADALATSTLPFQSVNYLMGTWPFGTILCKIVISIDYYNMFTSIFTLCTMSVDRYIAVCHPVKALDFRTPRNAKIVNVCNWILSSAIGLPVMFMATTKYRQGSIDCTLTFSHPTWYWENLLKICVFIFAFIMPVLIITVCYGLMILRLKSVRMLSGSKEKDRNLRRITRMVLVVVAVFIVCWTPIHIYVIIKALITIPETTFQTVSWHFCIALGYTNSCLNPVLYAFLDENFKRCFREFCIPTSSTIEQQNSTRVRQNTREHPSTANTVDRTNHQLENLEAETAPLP
T2 sequence (P33533 whole entry): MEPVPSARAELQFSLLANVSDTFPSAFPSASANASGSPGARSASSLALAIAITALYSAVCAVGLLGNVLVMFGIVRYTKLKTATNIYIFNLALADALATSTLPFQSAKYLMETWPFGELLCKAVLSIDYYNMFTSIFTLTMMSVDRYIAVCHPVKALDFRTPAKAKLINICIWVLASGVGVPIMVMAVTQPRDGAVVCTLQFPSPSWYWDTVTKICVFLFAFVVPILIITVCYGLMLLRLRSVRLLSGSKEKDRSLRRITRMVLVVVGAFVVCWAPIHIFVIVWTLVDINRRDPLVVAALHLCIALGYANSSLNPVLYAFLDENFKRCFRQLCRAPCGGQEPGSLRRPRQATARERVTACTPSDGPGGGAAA
Kappa-type opioid receptor, sequence (P34975 whole entry): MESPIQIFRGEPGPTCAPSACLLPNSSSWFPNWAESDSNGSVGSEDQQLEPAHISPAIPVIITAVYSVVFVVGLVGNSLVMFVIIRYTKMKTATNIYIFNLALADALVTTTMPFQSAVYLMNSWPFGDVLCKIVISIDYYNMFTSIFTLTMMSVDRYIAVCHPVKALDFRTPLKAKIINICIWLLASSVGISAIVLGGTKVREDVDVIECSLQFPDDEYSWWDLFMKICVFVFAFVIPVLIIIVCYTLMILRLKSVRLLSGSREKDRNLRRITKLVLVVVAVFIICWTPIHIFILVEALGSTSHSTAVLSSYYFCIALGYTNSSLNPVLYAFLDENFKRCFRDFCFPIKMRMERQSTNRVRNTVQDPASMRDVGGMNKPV

C=CCN1CC[C@]23c4c5ccc(O)c4O[C@H]2[C@@H](O)C=C[C@H]3[C@H]1C5.Cl [NALORPHINE HYDROCHLORIDE]
AD50 (Mus musculus [1]): 0.71 µM/kg
ED50 (Mus musculus [2]; [16]): 1.4 µmol/kg

CC1(c2cccc(O)c2)CCCN(CCc2ccccc2)C1 (single isomer, unassigned; (-)) [listing 1 of 2 here]
ED50 (Mus musculus [3]): 18.38 µM/kg
pKd (Mu-type opioid receptor [4]): 6.89
pKd [5]: 6.20
pKd [6]: 5.66
Kd (Opioid receptor): 1.39 µM
pKd (Mu-type opioid receptor [7]): 7.89

Br.CN1CCCC(C)(c2cccc(O)c2)C1 (racemic)
AD50 (Mus musculus [1]): 18.17 µM/kg
ED50 (Mus musculus [8]): 26.9 µmol/kg

C=CCN1CCCC(C)(c2cccc(O)c2)C1 (single isomer, unassigned; (-)) [listing 1 of 2 here]
ED50 (Mus musculus [9]): inactive

CN1CCCC(C)(c2cccc(O)c2)C1 (stereo in doubt; (-)-7a) [listing 1 of 2 here]
ED50 (Mus musculus [3]; [16]): 25.7 µmol/kg
pKd (Mu-type opioid receptor [4]): 5.93
pKd [5]: 6.20
pKd [6]: 4.52
pKd (Mu-type opioid receptor [10]): 6.94
Kd (Opioid receptor): 8.33 µM

CC1(c2cccc(O)c2)CCCN(CC2CC2)C1 (single isomer, unassigned; (-)) [listing 1 of 2 here]
ED50 (Mus musculus [3]; [16]): 12.2 µmol/kg

CC1(c2cccc(O)c2)CCCN(CCc2ccccc2)C1 (single isomer, unassigned; (-)) [listing 2 of 2 here]
ED50 (Mus musculus [9]): inactive

C=CCN1CCCC(C)(c2cccc(O)c2)C1 (single isomer, unassigned; (+))
ED50 (Mus musculus [11]): 112 µmol/kg
ED50 (Mus musculus [3]): 160.94 µM/kg
pKd (Mu-type opioid receptor [4]): 6.43
pKd [5]: 6.86
pKd [6]: 5.40
pKd (Mu-type opioid receptor [10]): 7.00
Kd (Opioid receptor): 3.7 µM

CCC1C2C(=O)c3ccc(O)cc3C1(C)CCN2CC1CC1 (stereo unspecified)
pKd [12]: 7.85

C=CCN1CC[C@]23c4c5ccc(O)c4O[C@H]2[C@@H](O)C=C[C@H]3[C@H]1C5 [NALORPHINE]
ED50 (Mus musculus [13]): 2.04 µmol/kg
ED50 (Mus musculus [2]): 1.4 µM/kg

CC1(c2cccc(O)c2)CCCN(CCc2ccccc2)C1 (stereo in doubt; (+)-7d)
ED50 (Mus musculus [11]): 13.1 µmol/kg
ED50 (Mus musculus [3]; [16]): 11.5 µmol/kg
pKd (Mu-type opioid receptor [4]): 8.21
pKd [5]: 6.75
pKd [6]: 6.23
Kd (Opioid receptor): 26.3 µM
pKd (Mu-type opioid receptor [7]): 8.30

CC1(c2cccc(O)c2)CCCN(CCc2ccccc2)C1 (racemic)
AD50 (Mus musculus [1]): 33.94 µM/kg
ED50 (Mus musculus [8]): 14.1 µmol/kg

CC1(c2cccc(O)c2)CCCN(CC2CC2)C1 (single isomer, unassigned; (+))
ED50 (Mus musculus [11]): 139 µmol/kg

CC1(c2cccc(O)c2)CCCN(CC2CC2)C1 (racemic)
AD50 (Mus musculus [1]): 7.5 µM/kg
ED50 (Mus musculus [8]): 83.5 µmol/kg

C=CCN1CCCC(C)(c2cccc(O)c2)C1 (racemic)
AD50 (Mus musculus [1]): 38.83 µM/kg
ED50 (Mus musculus [8]): 418 µmol/kg

C=CCN1CCCC(C)(c2cccc(O)c2)C1 (single isomer, unassigned; (-)) [listing 2 of 2 here]
ED50 (Mus musculus [3]): 14.34 µM/kg
pKd (Mu-type opioid receptor [4]): 6.96
pKd [5]: 6.43
pKd [6]: 5.40
Kd (Opioid receptor): 1.72 µM
pKd (Mu-type opioid receptor [7]): 7.62

CN1CCCC(C)(c2cccc(O)c2)C1 (stereo in doubt; (-)-7a) [listing 2 of 2 here]
ED50 (Mus musculus [14]): inactive

CC1(c2cccc(O)c2)CCCN(CC2CC2)C1 (single isomer, unassigned; (-)) [listing 2 of 2 here]
ED50 (Mus musculus [9]): inactive

CN1CC[C@]23c4c5ccc(O)c4O[C@H]2[C@@H](O)C=C[C@H]3[C@H]1C5
ED50 (Mus musculus [2]; [16]): 0.81 µmol/kg

CN1CCCC(C)(c2cccc(O)c2)C1 (stereo in doubt; (+)-7a)
ED50 (Mus musculus [11]): 101 µmol/kg
ED50 (Mus musculus [3]): 41.36 µM/kg
pKd (Mu-type opioid receptor [4]): 6.00
pKd [5]: 6.15
pKd [6]: 4.80
Kd (Opioid receptor): 19.2 µM
pKd (Mu-type opioid receptor [7]): 6.88

CCOC(=O)C1(c2ccccc2)CCN(C)CC1 [MEPERIDINE HYDROCHLORIDE]
AD50 (Mus musculus [15]): inactive
ED50 (Mus musculus [8]): 20.2 µmol/kg
